Data published in ChEMBL document CHEMBL1138024, “Aryl urea analogs with broad-spectrum antibacterial activity” (Bioorg Med Chem Lett, 2004).
Values after ≈ are worked out from the molar mass of the structure shown. Each block holds one compound with its values, some of them ahead of it.

Assays:
Format in all cases: functional
Staphylococcus aureus [1] = assay: In vitro antibacterial activity against Staphylococcus aureus; value ranges from 6-12 uM
Staphylococcus aureus [2] = assay: In vitro antibacterial activity against Staphylococcus aureus; value ranges from 12-25 uM
Staphylococcus aureus [3] = assay: In vitro antibacterial activity against Staphylococcus aureus
Staphylococcus aureus [4] = assay: In vitro antibacterial activity against Staphylococcus aureus; value ranges from 3-6 uM
Pseudomonas aeruginosa = assay: Minimum inhibitory concentration against Pseudomonas aeruginosa ATCC 25416
Escherichia coli [5] = assay: Minimum inhibitory concentration against Escherichia coli ATCC 25922; value ranges from 12-25 uM
Enterococcus faecalis [6] = assay: Minimum inhibitory concentration against Enterococcus faecalis ATCC 29212; value ranges from 6-12 uM
Proteus vulgaris = assay: Minimum inhibitory concentration against Proteus vulgaris ATCC 8427; value ranges from 12-25 uM
Staphylococcus aureus [7] = assay: Minimum inhibitory concentration against Staphylococcus aureus ATCC 13709; value ranges from 3-6 uM
Streptococcus pyogenes [8] = assay: Minimum inhibitory concentration against Streptococcus pyogenes ATCC 49399; value ranges from 3-6 uM
Staphylococcus aureus [9] = assay: Minimum inhibitory concentration against Staphylococcus aureus ATCC 13709 (+4% BSA); value ranges from 25-50 uM
In short: (§1)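 Same microdilution MIC against S. aureus ATCC 13709, but with 4% bovine serum albumin in the wells. Compound in 0.5% DMSO in water, inoculum about 10³–10⁴ CFU/well, duplicates. Growth was read as A595 after 20–24 h at 37°C against a compound-free control. MIC is reported as the range between full inhibition and viable growth.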

Klebsiella pneumoniae [10] = assay: Minimum inhibitory concentration against Klebsiella pneumoniae ATCC 13383; value ranges from 3-6 uM
Huh-7 [11] = assay: Cytotoxic concentration against Huh7 cells at 48 hours in MTT assay; value ranges from 50-100 uM; settings: Homo sapiens, Huh-7, 48 h
Enterococcus faecium [12] = assay: Minimum inhibitory concentration against Enterococcus faecium ATCC 6569; value ranges from 6-12 uM
Staphylococcus aureus [13] = assay: In vitro antibacterial activity against Staphylococcus aureus; value ranges from 25-50 uM
Enterococcus faecium [14] = assay: Minimum inhibitory concentration against Enterococcus faecium ATCC 6569
Klebsiella pneumoniae [15] = assay: Minimum inhibitory concentration against Klebsiella pneumoniae ATCC 13383; value ranges from 6-12 uM
Streptococcus pyogenes [16] = assay: Minimum inhibitory concentration against Streptococcus pyogenes ATCC 49399; value ranges from 6-12 uM
Escherichia coli [17] = assay: Minimum inhibitory concentration against Escherichia coli ATCC 25922; value ranges from 6-12 uM
Staphylococcus aureus [18] = assay: Minimum inhibitory concentration against Staphylococcus aureus ATCC 13709 (+4% BSA); value ranges from 12-25 uM; in short: as §1
Enterococcus faecalis [19] = assay: Minimum inhibitory concentration against Enterococcus faecalis ATCC 29212; value ranges from 3-6 uM
Huh-7 [20] = assay: Cytotoxic concentration against Huh7 cells at 48 hours in MTT assay; value ranges from 12.5-25 uM; settings: Homo sapiens, Huh-7, 48 h
Staphylococcus aureus [21] = assay: In vitro antibacterial activity against Staphylococcus aureus; value ranges from 50-100 uM

Compound: FC(F)(F)c1ccc(N/C(S)=N/CCCNCc2cc(Br)cc(Br)c2)cc1
MIC (Staphylococcus aureus [1]): 12 µM (≈ 6.3 µg/mL)

Compound: S=C(NCCCNCc1cc(Br)cc(Br)c1)Nc1ccc(I)cc1
MIC (Staphylococcus aureus [2]): 25 µM (≈ 14.6 µg/mL)

Compound: CN(CCCNC(=O)Nc1ccc(C(F)(F)F)cc1)Cc1cc(Br)cc(Br)c1
MIC (Staphylococcus aureus [3]): > 100 µM

Compound: CCOc1c(Br)cc(Br)cc1CNCCCNC(=O)Nc1ccc(C(F)(F)F)cc1
MIC (Staphylococcus aureus [4]): 6 µM (≈ 3.32 µg/mL)
MIC (Pseudomonas aeruginosa): > 100 µM
MIC (Escherichia coli [5]): 25 µM (≈ 13.8 µg/mL)
MIC (Enterococcus faecalis [6]): 12 µM (≈ 6.64 µg/mL)
MIC (Proteus vulgaris): 25 µM (≈ 13.8 µg/mL)
MIC (Staphylococcus aureus [7]): 6 µM (≈ 3.32 µg/mL)
MIC (Streptococcus pyogenes [8]): 6 µM (≈ 3.32 µg/mL)
MIC (Staphylococcus aureus [9]): 50 µM (≈ 27.7 µg/mL)
MIC (Klebsiella pneumoniae [10]): 6 µM (≈ 3.32 µg/mL)
CC50 (Huh-7 [11]): 100 µM
MIC (Enterococcus faecium [12]): 12 µM (≈ 6.64 µg/mL)

Compound: S=C(NCCCNCc1cc(Br)cc(Br)c1)Nc1ccc(Cl)c(Cl)c1
MIC (Staphylococcus aureus [4]): 6 µM (≈ 3.16 µg/mL)

Compound: COc1cccc(N/C(S)=N/CCCNCc2cc(Br)cc(Br)c2)c1
MIC (Staphylococcus aureus [13]): 50 µM (≈ 24.4 µg/mL)

Compound: O=C(NCCCNCc1cc(Br)cc(Br)c1)Nc1ccc(Cl)cc1
MIC (Staphylococcus aureus [1]): 12 µM (≈ 5.71 µg/mL)

Compound: Fc1ccc(N/C(S)=N/CCCNCc2cc(Br)cc(Br)c2)cc1
MIC (Staphylococcus aureus [2]): 25 µM (≈ 11.9 µg/mL)

Compound: O=C(NCCCNCc1cc(Br)cc(Br)c1)Nc1ccc(C(F)(F)F)cc1
MIC (Staphylococcus aureus [4]): 6 µM (≈ 3.05 µg/mL)
MIC (Enterococcus faecium [14]): > 100 µM
MIC (Pseudomonas aeruginosa): > 100 µM
MIC (Escherichia coli [5]): 25 µM (≈ 12.7 µg/mL)
MIC (Klebsiella pneumoniae [15]): 12 µM (≈ 6.11 µg/mL)
MIC (Enterococcus faecalis [6]): 12 µM (≈ 6.11 µg/mL)
MIC (Proteus vulgaris): 25 µM (≈ 12.7 µg/mL)
MIC (Streptococcus pyogenes [16]): 12 µM (≈ 6.11 µg/mL)
MIC (Staphylococcus aureus [7]): 6 µM (≈ 3.05 µg/mL)
MIC (Staphylococcus aureus [9]): 50 µM (≈ 25.5 µg/mL)

Compound: FC(F)(F)c1cccc(N/C(S)=N/CCCNCc2cc(Br)cc(Br)c2)c1
MIC (Staphylococcus aureus [1]): 12 µM (≈ 6.3 µg/mL)

Compound: COc1ccc(-c2ccc(CNCCCNC(=O)Nc3ccc(C(F)(F)F)cc3)cc2)cc1
MIC (Staphylococcus aureus [4]): 6 µM (≈ 2.74 µg/mL)

Compound: COc1ccc(N/C(S)=N/CCCNCc2cc(Br)cc(Br)c2)cc1
MIC (Staphylococcus aureus [13]): 50 µM (≈ 24.4 µg/mL)

Compound: S=C(NCCCNCc1cc(Br)cc(Br)c1)Nc1cccc(Br)c1
MIC (Staphylococcus aureus [1]): 12 µM (≈ 6.43 µg/mL)

Compound: O=C(NCCCNCc1cc(Br)cc(Br)c1)Nc1ccc(Cl)c(Cl)c1
MIC (Staphylococcus aureus [4]): 6 µM (≈ 3.06 µg/mL)

Compound: CC(=O)Nc1ccc(CNCCCNC(=O)Nc2ccc(C(F)(F)F)cc2)cc1
MIC (Staphylococcus aureus [3]): > 100 µM

Compound: S=C(NCCCNCc1cc(Br)cc(Br)c1)Nc1cccc(Cl)c1
MIC (Staphylococcus aureus [1]): 12 µM (≈ 5.9 µg/mL)

More lines, main results first:

MIC (Staphylococcus aureus [1]): 12 µM (≈ 5.69 µg/mL)
Compound: CCOc1ccc(Br)cc1CNCCCNC(=O)Nc1ccc(C(F)(F)F)cc1

MIC (Staphylococcus aureus [1]): 12 µM (≈ 5.13 µg/mL)
Compound: O=C(NCCCNCc1cccc(-c2ccccc2)c1)Nc1ccc(C(F)(F)F)cc1

MIC (Staphylococcus aureus [2]): 25 µM (≈ 10.9 µg/mL)
Compound: O=C(NCCCNCc1ccccc1OC(F)(F)F)Nc1ccc(C(F)(F)F)cc1

MIC (Staphylococcus aureus [4]): 6 µM (≈ 2.52 µg/mL)
Compound: O=C(NCCCNCc1ccc(Cl)c(Cl)c1)Nc1ccc(C(F)(F)F)cc1

MIC (Escherichia coli [17]): 12 µM (≈ 5.32 µg/mL)
MIC (Staphylococcus aureus [4]): 6 µM (≈ 2.66 µg/mL)
MIC (Enterococcus faecium [14]): > 100 µM
MIC (Pseudomonas aeruginosa): > 100 µM
MIC (Klebsiella pneumoniae [15]): 12 µM (≈ 5.32 µg/mL)
MIC (Proteus vulgaris): 25 µM (≈ 11.1 µg/mL)
MIC (Staphylococcus aureus [7]): 6 µM (≈ 2.66 µg/mL)
MIC (Streptococcus pyogenes [8]): 6 µM (≈ 2.66 µg/mL)
MIC (Staphylococcus aureus [18]): 25 µM (≈ 11.1 µg/mL)
MIC (Enterococcus faecalis [19]): 6 µM (≈ 2.66 µg/mL)
Compound: O=C(NCCCNCc1ccc(Oc2ccccc2)cc1)Nc1ccc(C(F)(F)F)cc1
CC50 (Huh-7 [20]): 25 µM

MIC (Staphylococcus aureus [21]): 100 µM (≈ 38.7 µg/mL)
Compound: O=C(NCCCNCc1cc(F)cc(F)c1)Nc1ccc(C(F)(F)F)cc1

MIC (Staphylococcus aureus [1]): 12 µM (≈ 5.49 µg/mL)
Compound: COc1ccccc1-c1ccc(CNCCCNC(=O)Nc2ccc(C(F)(F)F)cc2)cc1
